For test [1], the target named is T1, Urease subunit alpha/Urease subunit beta (Helicobacter pylori (strain ATCC 700392 / 26695) (Campylobacterpylori), UniProt P69996). Kind of test: Inhibition of urease in Helicobacter pylori ATCC 43504 intact cell assessed as ammonia production preincubated for 1.5 hrs by indophenol-based method. Summed up: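 H. pylori grown 24 h at 37 °C in Brucella broth with 10% heat-inactivated horse serum, microaerobic (5% O₂, 10% CO₂, 85% N₂); cells pelleted (5000 g, 4 °C), PBS-washed (pH 7.4), suspended at 4.0 × 10⁷ CFU/mL. Suspension with test compound preincubated 1.5 h at room temperature; ammonia measured by Weatherburn indophenol method.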

The target of test [2] is T2, Urease subunit alpha/Urease subunit beta (Helicobacter pylori (strain ATCC 700392 / 26695) (Campylobacterpylori)) (UniProt P69996+P14916). Kind of test: Ratio of IC50 for urease in Helicobacter pylori ATCC 43504 intact cell to IC50 for urease extracted from Helicobacter pylori ATCC 43504.
The target in test [3] is T1, Urease subunit alpha/Urease subunit beta. In words: Inhibition of urease extracted from Helicobacter pylori ATCC 43504 assessed as ammonia production preincubated for 1.5 hrs by indophenol-based method. An outline of the steps:
(§1)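 H. pylori ATCC 43504 grown 24 h at 37 °C in Brucella broth with 10% heat-inactivated horse serum under microaerobic gas (5% O2, 10% CO2, 85% N2). Cells pelleted (5000 g, 4 °C) and washed twice in PBS pH 7.4 to prepare urease. Enzyme pre-incubated with test compound 1.5 h at room temperature. Ammonia measured by the indophenol method. Run in triplicate.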

For test [4] the target is unchanged. In words: Mixed-type competitive inhibition of Helicobacter pylori ATCC 43504 urease using urea as substrate by Lineweaver-burk plot analysis.
Test [5] concerns the target T2, Urease subunit alpha/Urease subunit beta (Helicobacter pylori (strain ATCC 700392 / 26695) (Campylobacterpylori)). In words: Potency index, ratio of AHA IC50 to compound IC50 for Helicobacter pylori ATCC 43504 urease.
Test [6] deals with T1, Urease subunit alpha/Urease subunit beta. In words: Inhibition of Helicobacter pylori urease. Summed up: as §1

The text below walks through data of ChEMBL document CHEMBL2424553, “Synthesis, molecular docking and kinetic properties of β-hydroxy-β-phenylpropionyl-hydroxamic acids as Helicobacter pylori urease inhibitors” (Eur J Med Chem, 2013).

T1 sequence (P69996 whole entry): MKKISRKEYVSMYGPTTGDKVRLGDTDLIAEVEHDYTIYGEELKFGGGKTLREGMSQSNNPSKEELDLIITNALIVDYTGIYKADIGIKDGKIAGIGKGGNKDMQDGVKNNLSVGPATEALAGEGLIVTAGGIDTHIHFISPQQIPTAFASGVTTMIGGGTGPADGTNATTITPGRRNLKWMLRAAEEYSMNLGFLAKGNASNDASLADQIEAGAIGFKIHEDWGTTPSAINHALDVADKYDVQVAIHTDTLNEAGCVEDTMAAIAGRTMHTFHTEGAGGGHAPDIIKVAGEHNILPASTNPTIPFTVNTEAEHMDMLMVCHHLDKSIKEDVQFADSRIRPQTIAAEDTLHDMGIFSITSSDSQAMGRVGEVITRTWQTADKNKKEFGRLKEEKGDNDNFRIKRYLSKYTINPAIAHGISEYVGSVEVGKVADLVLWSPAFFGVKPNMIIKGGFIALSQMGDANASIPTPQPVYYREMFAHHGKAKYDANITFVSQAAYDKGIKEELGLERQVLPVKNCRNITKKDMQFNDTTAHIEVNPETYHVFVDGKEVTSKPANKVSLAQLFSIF
T1 sequence (P14916 whole entry, further chain): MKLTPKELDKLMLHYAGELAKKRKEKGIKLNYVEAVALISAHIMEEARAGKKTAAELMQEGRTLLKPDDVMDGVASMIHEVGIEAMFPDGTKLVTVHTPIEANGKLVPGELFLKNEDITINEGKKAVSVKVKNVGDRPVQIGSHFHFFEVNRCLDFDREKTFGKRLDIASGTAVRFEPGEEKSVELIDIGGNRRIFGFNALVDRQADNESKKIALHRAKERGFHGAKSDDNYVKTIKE
T2 sequence (P14916 whole entry, looked up): as the sequence (P14916 whole entry, further chain) above
T2 sequence (P69996 whole entry, looked up): as the sequence (P69996 whole entry) above

With `O=C(CC(O)c1cc(Cl)cc(Cl)c1O)NO` (racemic), the half-inhibitory concentration (IC50) in test [1] worked out at 8.9 µM; in test [3], 1.04 µM. The Ratio IC50 in test [2] was 3.
`O=C(CC(O)c1cccc(O)c1)NO` (racemic): the 50% inhibitory concentration (IC50) in test [3] turned out to be 131 µM.
As to `O=C(CC(O)c1ccccc1)NO` (racemic), the IC50 in test [3] was 15.6 µM.
On to `O=C(CC(O)c1cccc(Cl)c1)NO` (racemic), for which the IC50 in test [1] stood at 0.36 µM; in test [3] it was 0.083 µM. The inhibition constant Ki in test [4] stood at 0.014 µM. In test [5], the Ratio IC50 is 330.
On to `O=C(CC(O)c1ccc(Cl)c(Cl)c1)NO` (racemic), for which the values for the 50% inhibitory concentration (IC50) in test [1] and in test [3] were 1.42 µM and 0.37 µM, respectively. For the same molecule, the Ratio IC50 in test [2] is 3.
As to `COc1ccc(C(O)CC(=O)NO)cc1` (racemic), in test [3], the 50% inhibitory concentration (IC50) amounted to 75.1 µM.
Consider `O=C(CC(O)c1ccccc1Cl)NO` (racemic), for which the IC50 was 9.21 µM in test [1] and 1.19 µM in test [3]. Moreover, in test [2], the Ratio IC50 worked out at 3.
`O=C(CC(O)c1cccc(Cl)c1Cl)NO` (racemic): the IC50 in test [1] came to 0.91 µM; in test [3], 0.23 µM. Moreover, the Ratio IC50 in test [2] was determined as 4. For the same molecule, in test [4], the Ki worked out at 0.045 µM.
On to `O=C(CC(O)c1cccc(F)c1)NO` (racemic), for which the IC50 in test [1] is 13.3 µM; in test [3] it was 3.99 µM. Besides, in test [2], the Ratio IC50 was determined as 3.
Regarding `CN(C)c1ccc(C(=O)NO)cc1`, the 50% inhibitory concentration (IC50) in test [3] stood at 77.9 µM.
Turning to `O=C(CC(O)c1ccc(Cl)cc1)NO` (racemic), the 50% inhibitory concentration (IC50) in test [3] is 3.39 µM.
For `COc1cccc(C(O)CC(=O)NO)c1` (racemic), the IC50 in test [3] is 23.2 µM.
With `O=C(CC(O)c1ccc(F)cc1)NO` (racemic), the IC50 in test [3] is 8.01 µM.
As for `COc1ccc(F)cc1C(O)CC(=O)NO` (racemic), the IC50 in test [3] came out at 11 µM.
For `O=C(CC(O)c1cccc(C(F)(F)F)c1)NO` (racemic), the results for the concentration for half-maximal inhibition (IC50) in test [1] and in test [3] were 6.81 µM and 1.22 µM, respectively. For the same molecule, in test [2], the Ratio IC50 was found to be 3.
As for `COc1ccccc1C(O)CC(=O)NO` (racemic), in test [3], the IC50 came to 38.5 µM.
On the same count and under the same terms, next, `O=C(CC(O)c1ccccc1F)NO` (racemic): 5.6 µM.
With `O=C(CC(O)c1cc(Cl)ccc1O)NO` (racemic), the half-maximal inhibitory concentration (IC50) was 11.3 µM in test [1] and 1.28 µM in test [3]. Also, the Ratio IC50 in test [2] stood at 8.8.
For `O=C(CC(O)c1ccc(OCc2ccccc2)cc1)NO` (racemic), in test [3], the IC50 worked out at 61.5 µM.
As for `CN(C)c1ccc(C(O)CC(=O)NO)cc1` (racemic), the IC50 in test [3] was 7.13 µM.
Turning to `CC(=O)NO` [ACETOHYDROXAMIC ACID], the half-maximal inhibitory concentration (IC50) in test [1] worked out at 110 µM; in test [3], 27.6 µM.
Take `O=C(CC(O)c1ccc(C(F)(F)F)cc1)NO` (racemic): in test [3], the IC50 is 7.89 µM.
In test [6], `O=c1c(O)c(-c2ccc(O)c(O)c2)oc2cc(O)cc(O)c12` [QUERCETIN] registered an IC50 of 11.2 µM.

The IC50 is the concentration needed to halve the response being measured. As a reminder, the Ki is the dissociation constant of the complex between target and ligand, obtained from inhibition or displacement.
